According to ChEMBL document CHEMBL1125647, “Synthesis and siderophore and antibacterial activity of N5-acetyl-N5-hydroxy-L-ornithine-derived siderophore-beta-lactam conjugates: iron-transport-mediated drug delivery” (1991):
Values after ≈ are worked out from the molar mass of the structure shown.

Legend:
Type in all cases: functional
[1] = tested on: Shigella flexneri; assay: The relative ability of compound to promote the growth of Shigella flexneri SA 100, a strain lacking the ability to synthesize siderophores was measured as zone stimulation at concentration of 10 mM
Method in brief: (§1)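 S. flexneri SA100 grown overnight in Luria broth, seeded at 10^8/mL into Luria agar with EDDA (250 μg/mL). Compounds made as 10 mM aqueous stocks, diluted in water to 10, 1 or 0.1 mM. 10 μL applied on sterile paper disks. Incubated 37 °C, 18 h; diameters of growth-stimulation zones measured in mm.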

[2] = tested on: Shigella flexneri; assay: The relative ability of compound to promote the growth of Shigella flexneri SA 100, a strain lacking the ability to synthesize siderophores was measured as zone stimulation at concentration of 0.1 mM; method in brief: as §1
[3] = tested on: Shigella flexneri; assay: The relative ability of compound to promote the growth of Shigella flexneri SA 100, a strain lacking the ability to synthesize siderophores was measured as zone stimulation at concentration of 1 mM; method in brief: as §1
[4] = tested on: Streptococcus pneumoniae; assay: Minimum inhibitory concentration was measured against streptococcus pneumonia PARK
Method in brief: (§2)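 Standard agar dilution method; MICs determined externally by an industrial partner rather than in the authors' lab.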

[5] = tested on: Staphylococcus epidermidis; assay: Minimum inhibitory concentration was measured against staphylococcus epidermidis 222; method in brief: as §2
[6] = tested on: Pseudomonas; assay: Minimum inhibitory concentration was measured against Pseudomonas X528; method in brief: as §2
[7] = tested on: Salmonella; assay: Minimum inhibitory concentration was measured against salmonella 1135; method in brief: as §2
[8] = tested on: Escherichia coli; assay: Minimum inhibitory concentration was measured against Escherichia coli EC14; method in brief: as §2
[9] = tested on: Salmonella; assay: Minimum inhibitory concentration was measured against salmonella X514; method in brief: as §2
[10] = tested on: Shigella flexneri; assay: cell growth was measured against Shigella flexneri SA240 using liquid growth assay at 0h
Method in brief: (§3)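 Overnight cultures diluted 1:500 into Luria broth containing EDDA 10 μg/mL, with or without test compound at 100 μg/mL. Turbidity read as absorbance at 650 nm (table heading) at 0, 2 and 8 h. SA240 is an iucD:Tn5 siderophore-deficient derivative of SA100. RW193 is E. coli K12 entA, fhuA-positive. AN193 is entA, fhuA-negative, lacking the ferrichrome receptor.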

[11] = tested on: Escherichia coli; assay: cell growth was measured against Escherichia coli AN193 using liquid growth assay at 0h; method in brief: as §3
[12] = tested on: Escherichia coli; assay: cell growth was measured against Escherichia coli AN193 using liquid growth assay at 2 hr; method in brief: as §3
[13] = tested on: Escherichia coli; assay: cell growth was measured against Escherichia coli RW193 using liquid growth assay at 2 hr; method in brief: as §3
[14] = tested on: Escherichia coli; assay: cell growth was measured against Escherichia coli RW193 using liquid growth assay at 0h; method in brief: as §3
[15] = tested on: Shigella flexneri; assay: cell growth was measured against Shigella flexneri SA240 using liquid growth assay at 2 hr; method in brief: as §3
[16] = tested on: Escherichia coli; assay: cell growth was measured against Escherichia coli RW193 using liquid growth assay at 8 hr; method in brief: as §3
[17] = tested on: Shigella flexneri; assay: cell growth was measured against Shigella flexneri SA240 using liquid growth assay at 8 hr; method in brief: as §3
[18] = tested on: Escherichia coli; assay: cell growth was measured against Escherichia coli AN193 using liquid growth assay at 8 hr; method in brief: as §3

MIC [4] [µg/mL] | MIC [5] [µg/mL] | MIC [6] [µg/mL] | MIC [7] [µg/mL] | MIC [8] [µg/mL] | MIC [9] [µg/mL] | SMILES | Zone of stimulation [1] [mm] | Zone of stimulation [2] [mm] | Zone of stimulation [3] [mm] | Cell growth [10] | Cell growth [11] | Cell growth [12] | Cell growth [13] | Cell growth [14] | Cell growth [15] | Cell growth [16] | Cell growth [17] | Cell growth [18]
1 (≈ 2.86 µM) | 2 (≈ 5.72 µM) | > 128 | 0.5 (≈ 1.43 µM) | 0.5 (≈ 1.43 µM) | 0.25 (≈ 0.715 µM) | N[C@@H](C(=O)N[C@@H]1C(=O)N2C(C(=O)O)=C(Cl)CC[C@H]12)c1ccccc1 [LORACARBEF ANHYDROUS] |  |  |  |  |  |  |  |  |  |  |  | 
0.5 | 2 | > 128 | 1 | 1 | 0.25 | N[C@@H](C(=O)N[C@@H]1C(=O)N2C(C(=O)O)=C(Cl)CS[C@H]12)c1ccccc1.O [CEFACLOR] |  |  |  |  |  |  |  |  |  |  |  | 
> 64 | > 128 | > 128 | > 128 | > 64 | 0.125 (≈ 0.144 µM) | CC(=O)N(O)CCC[C@H](NC(=O)[C@H](CCCN(O)C(C)=O)NC(=O)[C@@H](N)CCCN(O)C(C)=O)C(=O)N[C@@H](C(=O)NC1C(=O)N2C(C(=O)O)=C(Cl)CC[C@H]12)c1ccccc1 (some centres undefined) |  |  |  |  |  |  |  |  |  |  |  | 
> 64 | > 128 | > 128 | > 64 | > 32 | 0.06 (≈ 0.068 µM) | CC(=O)N(O)CCC[C@H](NC(=O)[C@H](CCCN(O)C(C)=O)NC(=O)[C@@H](N)CCCN(O)C(C)=O)C(=O)N[C@@H](C(=O)NC1C(=O)N2C(C(=O)O)=C(Cl)CC[C@H]12)c1ccc(O)cc1 (some centres undefined) |  |  |  | 0.001 | 0.001 | 0.019 | 0.347 | 0.001 | 0.107 | 1.59 | 0.974 | 0.691

Further lines, the compound ahead of its results:

SMILES | MIC [4] [µg/mL] | MIC [5] [µg/mL] | MIC [6] [µg/mL] | MIC [7] [µg/mL] | MIC [8] [µg/mL] | MIC [9] [µg/mL] | Zone of stimulation [1] [mm] | Zone of stimulation [2] [mm] | Zone of stimulation [3] [mm] | Cell growth [10] | Cell growth [11] | Cell growth [12] | Cell growth [13] | Cell growth [14] | Cell growth [15] | Cell growth [16] | Cell growth [17] | Cell growth [18]
CC(=O)N(O)CCC[C@H](NC(=O)[C@H](CCCN(O)C(C)=O)NC(=O)[C@@H](N)CCCN(O)C(C)=O)C(=O)N[C@@H](C(=O)NC1C(=O)N(OCC(=O)O)[C@H]1C)c1ccccc1 (some centres undefined) |  |  |  |  |  |  | 28 | 0 | 12 |  |  |  |  |  |  |  |  | 
CC(=O)N(O)CCC[C@H](NC(=O)[C@H](CCCN(O)C(C)=O)NC(=O)[C@@H](N)CCCN(O)C(C)=O)C(=O)N[C@@H](C(=O)NC1C(=O)N(OCC(=O)O)[C@H]1C)c1ccc(O)cc1 (some centres undefined) |  |  |  |  |  |  | 31 | 0 | 16 |  |  |  |  |  |  |  |  | 
